Series [1] in a line: Prodrug conversion in buffer assessed as half life of cyclization at pH 7 to 7.5. The series is classed as physicochemical.
Series [2] is described as follows: Prodrug conversion in buffer assessed as half life of cyclization at pH 5. The series is classed as physicochemical.
Series [3] in a line: Prodrug conversion in buffer assessed as half life of cyclization at pH 5.5. Format: physicochemical.
Series [4] is described as follows: Prodrug conversion in buffer assessed as half life of cyclization at pH 2.5. Format: physicochemical.
Series [5] in a line: Prodrug conversion in buffer assessed as half life of cyclization at pH 3.44. The series is classed as physicochemical.
The nature of series [6]: Prodrug conversion assessed as Clostridium perfringes azoreductase-mediated budesonide formation at pH 7.4. The series is classed as ADME. Conditions: clostridium perfringens. A digest of the protocol: (§1)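 Prodrugs incubated anaerobically with a suspension of azoreductase-producing Clostridium perfringens at 37 °C, pH 7.4, sampled over 24 h. Progress curves tracked loss of prodrug and appearance of budesonide and linker byproducts (the dihydroquinolone or 3,3-dimethyl-1,3-dihydro-indol-2-one). Assay conditions follow the group's earlier method.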

A short description of series [7]: Prodrug conversion assessed as Clostridium perfringes azoreductase-mediated reduction after 6 hrs at pH 7.4. The series is classed as ADME. The settings on record: clostridium perfringens, pH 7.4, 6 h. A digest of the protocol: as §1
The nature of series [8]: Chemical stability in simulated gastric juice up to 24 hrs. The series is classed as physicochemical. The settings on record: simulated gi fluid. A digest of the protocol: (§2)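 Prodrug incubated in simulated duodenal or gastric juice at 37 °C and followed for up to 24 h to see whether it stays intact.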
Series [9] is described as follows: Chemical stability in simulated doudenal juice up to 24 hrs. Format: physicochemical. A digest of the protocol:
as §2

Series [10] is described as follows: Drug metabolism assessed as Clostridium perfringes azoreductase-mediated hydrolysis at pH 7.4. The series is classed as ADME. Conditions: clostridium perfringens; call rule not given here.
Series [11] can be described thus: Drug metabolism assessed as Clostridium perfringes azoreductase-mediated hydrazine reoxidation to parent azo compound formation at pH 7.4 by HPLC analysis. The series is classed as ADME. Conditions: clostridium perfringens.
A short description of series [12]: Drug metabolism assessed as Clostridium perfringes azoreductase-mediated hydrazine formation at pH 7.4 by HPLC analysis. Format: ADME. Conditions: clostridium perfringens.
The nature of series [13]: Drug metabolism assessed as Clostridium perfringes azoreductase-mediated cyclization to dihydroquinolone at pH 7.4. Format: ADME. The settings on record: clostridium perfringens. Summed up: as §1

Turning to `CCCC1O[C@@H]2C[C@H]3[C@@H]4CCC5=CC(=O)C=C[C@]5(C)[C@H]4[C@@H](O)C[C@]3(C)[C@]2(C(=O)COC(=O)CCc2ccccc2N)O1` (mixture of isomers), the t1/2 in series [1] is listed as 201 min; in series [2], 52.7 min; in [3] it was 73.2 min; in series [4], 25.9 min; in series [5], 29.3 min.

For the molecule `CCCC1O[C@@H]2C[C@H]3[C@@H]4CCC5=CC(=O)C=C[C@]5(C)[C@H]4[C@@H](O)C[C@]3(C)[C@]2(C(=O)COC(=O)CCc2ccccc2/N=N/c2ccc(O)c(C(=O)O)c2)O1` (mixture of isomers), the results for the Drug metabolism result in series [6], in series [7] and in series [10] were “Active”, “Active” and “Not Active”, respectively. The Stability entry in series [8] and in [9] was “Stable” in each case.

Take `CCCC1O[C@@H]2C[C@H]3[C@@H]4CCC5=CC(=O)C=C[C@]5(C)[C@H]4[C@@H](O)C[C@]3(C)[C@]2(C(=O)COC(=O)CCc2ccccc2/N=N/c2ccc(C(=O)O)cc2)O1` (mixture of isomers): the Drug metabolism entry in series [6] is listed as “Not Active”; in [11], “Active”; in [12], “Active”; in series [7] it was “Not Active”. The Stability result in series [8] and in series [9] was “Stable” in each case.

Consider `CCCC1O[C@@H]2C[C@H]3[C@@H]4CCC5=CC(=O)C=C[C@]5(C)[C@H]4[C@@H](O)C[C@]3(C)[C@]2(C(=O)COC(=O)C(C)(C)c2ccccc2/N=N/c2ccc(O)c(C(=O)O)c2)O1` (mixture of isomers), for which the Drug metabolism result in series [6], in [13] and in series [7] was “Active” each time. For the same molecule, the Stability entry in [8] and in series [9] was “Stable” in each case.

The record behind these values is ChEMBL document CHEMBL2203063, “Azo-reductase activated budesodine prodrugs for colon targeting” (Bioorg Med Chem Lett, 2012).
